Measurements as given in ChEMBL document CHEMBL1123901, “Inhibition of delayed hypersensitivity reactions by cinnamyl 1-thioglycosides” (J Med Chem, 1987).

Tests used:
Type in all cases: functional
Cavia porcellus [1] = organism: Cavia porcellus; assay: [3H]thymidine uptake was determined by liquid scintillation spectroscopy in ovalbumin pulsed Macrophages
Outline: (§1)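 Pretreatment protocol. Strain 2 female guinea pigs immunized with OVA in CFA (100 μg OVA; 0.1 mL/foot); mineral oil given ip at day 14, peritoneal exudate collected 4 days later. Nylon-wool-enriched T cells (PELs) and irradiated (2100 rads) exudate macrophages each incubated with sugar derivative 18 h at 37 °C, then washed. Macrophages pulsed with OVA 100 μg/mL for 1 h at 37 °C and washed. Viability adjusted by trypan blue; populations mixed and cultured 72 h at 37 °C. [3H]thymidine (1 μCi) added 18-24 h before harvest; read by liquid scintillation as mean Δcpm ×10^-3.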

Cavia porcellus [2] = organism: Cavia porcellus; assay: Effect on guinea pig T cell proliferation was tested by measuring the incorporation of [3H]-thymidine uptake at the concentration of 0 uM
Outline: (§2)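 Strain 2 female guinea pigs were immunized with 100 μg OVA in CFA split over the footpads. At day 14 they received mineral oil ip, and the exudate was collected 4 days later. T cells were enriched on nylon wool. 2×10^5 cells per well were cultured with 10% irradiated (2100 rads) exudate cells, OVA (10 μg/mL) and compound, for 72 h at 37 °C in 5% CO2. [3H]thymidine (1 μCi) was added 18-24 h before harvest. Triplicate wells; mean Δcpm ± SD.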

Cavia porcellus [3] = organism: Cavia porcellus; assay: Inhibitory activity against [3H]thymidine uptake by cinnamyl 1-thioglycosides in guinea pig T cell proliferation; conditions: t-cell; outline: as §2
Cavia porcellus [4] = organism: Cavia porcellus; assay: Effect on guinea pig T cell proliferation was tested by measuring the incorporation of [3H]thymidine uptake at the concentration of 10 uM; outline: as §2
Cavia porcellus [5] = organism: Cavia porcellus; assay: Effect on guinea pig T cell proliferation was tested by measuring the incorporation of [3H]-thymidine uptake at the concentration of 100 uM; outline: as §2
Cavia porcellus [6] = organism: Cavia porcellus; assay: Effect on guinea pig T cell proliferation was tested by measuring the incorporation of [3H]thymidine uptake at the concentration of 1000 uM; outline: as §2
Cavia porcellus [7] = organism: Cavia porcellus; assay: Effect on guinea pig T cell proliferation was tested by measuring the incorporation of [3H]thymidine uptake at the concentration of 500 uM; outline: as §2
Cavia porcellus [8] = organism: Cavia porcellus; assay: Effect on guinea pig T cell proliferation was tested by measuring the incorporation of [3H]thymidine uptake at the concentration of 750 uM; outline: as §2
Cavia porcellus [9] = organism: Cavia porcellus; assay: [3H]thymidine uptake was determined by liquid scintillation spectroscopy in compound 4 pretreated OVA pulsed Macrophages plus OVA (10 ug/mL)
Outline: (§3)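 Guinea pig PELs and irradiated (2100 rads) exudate macrophages were each preincubated with compound (1 mM or 500 μM, depending on agent) for 18 h at 37 °C, then washed. Macrophages were pulsed with OVA 100 μg/mL for 1 h at 37 °C and washed. Cells were viability-adjusted by trypan blue and mixed, with or without OVA 10 μg/mL. Culture ran 72 h at 37 °C with [3H]thymidine read by scintillation, as mean Δcpm × 10^-3.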

Cavia porcellus [10] = organism: Cavia porcellus; assay: [3H]thymidine uptake was determined by liquid scintillation spectroscopy in compound 4 treated Macrophages pretreated with 500 uM of 4 at 37 degree C for 18 h; conditions: in the assay text read “1 mM” for “500 uM”; outline: as §3
Cavia porcellus [11] = organism: Cavia porcellus; assay: [3H]thymidine uptake was determined by liquid scintillation spectroscopy in 4 pretreated OVA pulsed Macrophages plus OVA (10 ug/mL) pretreated with 500 uM of 4 at 37 degree C for 18 h; conditions: in the assay text read “1 mM” for “500 uM”; outline: as §3
Cavia porcellus [12] = organism: Cavia porcellus; assay: [3H]thymidine uptake was determined by liquid scintillation spectroscopy in Macrophages; outline: as §3
Cavia porcellus [13] = organism: Cavia porcellus; assay: [3H]-Thymidine uptake was determined by liquid scintillation spectroscopy in Macrophages pretreated with 500 uM of 4 at 37 degree C for 18 h; conditions: in the assay text read “1 mM” for “500 uM”; outline: as §3
Cavia porcellus [14] = organism: Cavia porcellus; assay: [3H]-Thymidine uptake was determined by liquid scintillation spectroscopy in OVA pulsed compound 4 pretreated Macrophages pretreated with 500 uM of 4 at 37 degree C for 18 h; conditions: in the assay text read “1 mM” for “500 uM”; outline: as §3
Cavia porcellus [15] = organism: Cavia porcellus; assay: [3H]thymidine uptake was determined by liquid scintillation spectroscopy in compound 2 treated Macrophages; outline: as §3
Mus musculus [16] = assay: Compound was administered intraperitoneally to mice before increase in foot-pad thickness at a dose of 10 mg/kg; conditions: route intraperitoneal
Outline: (§4)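 DTH in A/J female mice (20-23 g): cyclophosphamide 200 mg/kg sc, then iv sensitization with 10^8 washed SRBC 3 days later. On day 6 after sensitization, one hind footpad challenged with 10^8 SRBC in 20 μL, the other given saline. Dosing ip or po to overnight-fasted mice 20 min before challenge. Swelling read at 24 and 48 h as antigen minus saline footpad (mm × 10), by constant-pressure caliper.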

Mus musculus [17] = assay: Compound was administered intraperitoneally to mice before increase in foot-pad thickness at a dose of 3 mg/kg; conditions: route intraperitoneal; outline: as §4
Mus musculus [18] = assay: Compound was administered orally to mice before increase in foot-pad thickness at a dose of 10 mg/kg; conditions: route oral; outline: as §4
Mus musculus [19] = assay: Compound was administered orally to mice before increase in foot-pad thickness at a dose of 3 mg/kg; conditions: route oral; outline: as §4
Mus musculus [20] = assay: Compound was administered orally to mice before increase in foot-pad thickness at a dose of 30 mg/kg; conditions: route oral; outline: as §4
Mus musculus [21] = assay: Percent reduction in mice after oral administration 10 mg/kg; outline: as §4
Mus musculus [22] = assay: Percent reduction in mice after intraperitoneal administration 3 mg/kg; outline: as §4
Mus musculus [23] = assay: Percent reduction in mice after intraperitoneal administration of 30 mg/kg; outline: as §4
Mus musculus [24] = assay: Percent reduction in mice after oral administration 3 mg/kg; outline: as §4
Mus musculus [25] = assay: Percent reduction in mice after oral administration of 30 mg/kg; outline: as §4
Mus musculus [26] = assay: Percent reduction in mice after intraperitoneal administration 10 mg/kg; outline: as §4
Cavia porcellus [27] = organism: Cavia porcellus; assay: [3H]thymidine uptake was determined by liquid scintillation spectroscopy in ovalbumin (OVA) pulsed compound 4 treated Macrophages; outline: as §1
Cavia porcellus [28] = organism: Cavia porcellus; assay: Effect on guinea pig T cell proliferation was tested by measuring the incorporation of [3H]thymidine uptake at the concentration of 250 uM; outline: as §2
Mus musculus [29] = assay: Compound was administered intraperitoneally to mice before increase in foot-pad thickness at a dose of 30 mg/kg; conditions: route intraperitoneal; outline: as §4
Cavia porcellus [30] = organism: Cavia porcellus; assay: [3H]-Thymidine uptake was determined by liquid scintillation spectroscopy in ovalbumin (OVA) pulsed compound 2 treated Macrophages; outline: as §3
Cavia porcellus [31] = organism: Cavia porcellus; assay: [3H]-Thymidine uptake was determined by liquid scintillation spectroscopy in compound 21 treated Macrophages pretreated with 500 uM of 21 at 37 degree C for 18 h; outline: as §3
Cavia porcellus [32] = organism: Cavia porcellus; assay: [3H]-Thymidine uptake was determined by liquid scintillation spectroscopy in 21 pretreated OVA pulsed Macrophages plus OVA (10 ug/mL) pretreated with 500 uM of 21 at 37 degree C for 18 h; outline: as §3
Cavia porcellus [33] = organism: Cavia porcellus; assay: [3H]thymidine uptake was determined by liquid scintillation spectroscopy in 3 treated Macrophages plus OVA (10 ug/mL); outline: as §3
Cavia porcellus [34] = organism: Cavia porcellus; assay: [3H]-Thymidine uptake was determined by liquid scintillation spectroscopy in Macrophages pretreated with 500 uM 21 at 37 degree C for 18 h; outline: as §3
Cavia porcellus [35] = organism: Cavia porcellus; assay: [3H]-Thymidine uptake was determined by liquid scintillation spectroscopy in OVA pulsed Macrophages pretreated with 500 uM of 21 at 37 degree C for 18 h; outline: as §3
Cavia porcellus [36] = organism: Cavia porcellus; assay: [3H]thymidine uptake was determined by liquid scintillation spectroscopy in OVA pulsed compound 21 pretreated Macrophages pretreated with 500 uM of 21 at 37 degree C for 18 h; outline: as §3
Cavia porcellus [37] = organism: Cavia porcellus; assay: [3H]-Thymidine uptake was determined by liquid scintillation spectroscopy in compound 21 pretreated Macrophages plus OVA (ug/mL) pretreated with 500 uM of 21 at 37 degree C for 18 h; outline: as §3
Cavia porcellus [38] = organism: Cavia porcellus; assay: [3H]thymidine uptake was determined by liquid scintillation spectroscopy in compound 21 pretreated OVA pulsed Macrophages plus OVA (10 ug/mL); outline: as §3
Mus musculus [39] = assay: Compound was administered orally to mice before increase in foot-pad thickness at a dose of 2.5 mg/kg; conditions: route oral; outline: as §4
Mus musculus [40] = assay: Percent reduction in mice after oral administration 2.5 mg/kg; outline: as §4

CC1OC(SC/C=C/c2ccccc2)C(O)C(O)C1O (stereo in doubt; 4)
Delta cpm x10e-3 (Cavia porcellus [1]): 141.55
Activity (Cavia porcellus [2]): 72.8 Δcpm x10e-3
IC50 (Cavia porcellus [3]): 160 µM
Activity (Cavia porcellus [4]): 93.6 Δcpm x10e-3
Activity (Cavia porcellus [5]): 62.1 Δcpm x10e-3
Activity (Cavia porcellus [6]): 0.06 Δcpm x10e-3
Activity (Cavia porcellus [7]): 1.51 Δcpm x10e-3
Activity (Cavia porcellus [8]): 0.02 Δcpm x 10^-3
Delta cpm x10e-3 (Cavia porcellus [9]): 139.97
Delta cpm x10e-3 (Cavia porcellus [10]): 2.81
Delta cpm x10e-3 (Cavia porcellus [11]): 49.95
Delta cpm x10e-3 (Cavia porcellus [12]): 6.67
Delta cpm x10e-3 (Cavia porcellus [13]): 4.75
Delta cpm x10e-3 (Cavia porcellus [14]): 33.97
Delta cpm x10e-3 (Cavia porcellus [15]): 4.89
Activity (Mus musculus [16]): 2.78 mm x10
Activity (Mus musculus [17]): 4.6 mm x10
Activity (Mus musculus [18]): 0.96 mm x10
Activity (Mus musculus [19]): 0.98 mm x10
Activity (Mus musculus [20]): 0.77 mm x10
Reduction (Mus musculus [21]): 18%
Reduction (Mus musculus [22]): 13%
Reduction (Mus musculus [23]): 56%
Reduction (Mus musculus [24]): 16%
Reduction (Mus musculus [25]): 34%
Reduction (Mus musculus [26]): 47%
Delta cpm x10e-3 (Cavia porcellus [27]): 104.36
Activity (Cavia porcellus [28]): 5.8 Δcpm x10e-3
Activity (Mus musculus [29]): 2.34 mm x10

CC1OC(SC/C=C/c2ccccc2)C(O)C(O)C1O (stereo in doubt; 21)
Delta cpm x10e-3 (Cavia porcellus [30]): 13.97
Delta cpm x10e-3 (Cavia porcellus [1]): 45.43
Activity (Cavia porcellus [2]): 89.1 Δcpm x10e-3
IC50 (Cavia porcellus [3]): 102 µM
Activity (Cavia porcellus [4]): 86.5 Δcpm x10e-3
Activity (Cavia porcellus [5]): 66.3 Δcpm x10e-3
Activity (Cavia porcellus [6]): 0 Δcpm x10e-3
Activity (Cavia porcellus [7]): 0.11 Δcpm x10e-3
Activity (Cavia porcellus [8]): 0 Δcpm x 10^-3
Delta cpm x10e-3 (Cavia porcellus [31]): 1.62
Delta cpm x10e-3 (Cavia porcellus [32]): 3.82
Delta cpm x10e-3 (Cavia porcellus [33]): 14.22
Delta cpm x10e-3 (Cavia porcellus [12]): 1.46
Delta cpm x10e-3 (Cavia porcellus [34]): 1.34
Delta cpm x10e-3 (Cavia porcellus [35]): 29.03
Delta cpm x10e-3 (Cavia porcellus [36]): 2.63
Delta cpm x10e-3 (Cavia porcellus [37]): 2.63
Delta cpm x10e-3 (Cavia porcellus [38]): 11.14
Delta cpm x10e-3 (Cavia porcellus [15]): 2.26
Activity (Cavia porcellus [28]): 26.7 Δcpm x10e-3

C[C@@H]1C[C@H]2[C@@H]3CCC4=CC(=O)C=C[C@]4(C)[C@@]3(F)[C@@H](O)C[C@]2(C)[C@@]1(O)C(=O)CO [DEXAMETHASONE]
Activity (Mus musculus [39]): 0.3 mm x10
Reduction (Mus musculus [40]): 68%
